Structures are written as SMILES. Activity calls are given as the source filed them. No cut-off for these calls is given here.

The subject of test [1] is B16-F10. Description: Induction of apoptosis in mouse B16F10 cells assessed as necrotic cells at IC50 after 72 hrs by annexin V-FITC/propidium iodide staining-based FACS analysis (reference value: 4.0 +/- 0.6%). It is filed as functional.
Test [2] relates to B16-F10. In words: Cytotoxicity against mouse B16F10 cells after 72 hrs by MTT assay. Type of test: functional, cell-based. To be noted: B16-F10, 72 h. The method, boiled down: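 B16F10 cells (DMEM, 2 mM glutamine, 10% heat-inactivated FCS, penicillin/streptomycin; subconfluent) seeded at 11·10^3 per well and exposed to 0–80 µg/mL for 72 h. Compounds were diluted from a 10 mg/mL stock in 50% DMSO/PBS. MTT 0.5 mg/mL for 2 h, formazan dissolved in DMSO, absorbance at 550 nm. Viability is relative to untreated controls; IC50 from four assays of six replicates, mean ± S.E.M.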

Test [3] has as its system B16-F10. Description: Induction of apoptosis in mouse B16F10 cells assessed as necrotic cells at 2 X IC50 after 72 hrs by annexin V-FITC/propidium iodide staining-based FACS analysis (reference value: 4.0 +/- 0.6%). It is filed as functional.
Test [4] deals with B16-F10. In words: Induction of apoptosis in mouse B16F10 cells assessed as late apoptotic cells at 2 X IC50 after 72 hrs by annexin V-FITC/propidium iodide staining-based FACS analysis (reference value: 9.8 +/- 2.2%). Type of test: functional.
In test [5] the test system is B16-F10. Description: Induction of apoptosis in mouse B16F10 cells assessed as early apoptotic cells at IC50 after 72 hrs by annexin V-FITC/propidium iodide staining-based FACS analysis (reference value: 3.9 +/- 0.4%). Type of test: functional.
The test system of test [6] is B16-F10. In words: Induction of apoptosis in mouse B16F10 cells assessed as early apoptotic cells at 2 X IC50 after 72 hrs by annexin V-FITC/propidium iodide staining-based FACS analysis (reference value: 3.9 +/- 0.4%). It is filed as functional.
For test [7], the system named is B16-F10. Description: Induction of ROS generation in mouse B16F10 cells at IC50 to 2 X IC50 after 72 hrs by rhodamine123/propidium iodide staining-based FACS analysis. It is filed as functional, cell-based. Summed up: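 B16F10 cells, 11·10^4 per well, treated 72 h at IC50 or 2×IC50, then given fresh medium with dihydrorhodamine 123 at a final 5 µg/mL for 30 min. Cells washed, resuspended in PBS and read by flow cytometry for Rh123 and PI fluorescence (excitation 500 nm, emission 536 nm). Rh123+ cells scored ROS-positive regardless of PI. Three experiments in duplicate, mean ± S.E.M.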

In test [8] the test system is B16-F10. Description: Induction of apoptosis in mouse B16F10 cells assessed as total apoptotic cells at 2 X IC50 after 72 hrs by annexin V-FITC/propidium iodide staining-based FACS analysis (reference value: 13.7 +/- 2.7%). Type of test: functional.
The test system of test [9] is B16-F10. Description: Induction of apoptosis in mouse B16F10 cells assessed as normal cells at IC50 after 72 hrs by annexin V-FITC/propidium iodide staining-based FACS analysis (reference value: 77.9 +/- 1.5%). It is filed as functional.
The test system of test [10] is B16-F10. In words: Induction of apoptosis in mouse B16F10 cells assessed as late apoptotic cells at IC50 after 72 hrs by annexin V-FITC/propidium iodide staining-based FACS analysis (reference value: 9.8 +/- 2.2%). It is filed as functional.
Test [11] deals with B16-F10. Description: Induction of apoptosis in mouse B16F10 cells assessed as total apoptotic cells at IC50 after 72 hrs by annexin V-FITC/propidium iodide staining-based FACS analysis (reference value: 13.7 +/- 2.7%). It is filed as functional.
The test system of test [12] is B16-F10. In words: Induction of apoptosis in mouse B16F10 cells assessed as normal cells at 2 X IC50 after 72 hrs by annexin V-FITC/propidium iodide staining-based FACS analysis (reference value: 77.9 +/- 1.5%). Type of test: functional.
For test [13], the target named is Protease (Human immunodeficiency virus 1, UniProt Q9YQ12). In words: Inhibition of HIV1 recombinant protease expressed in Escherichia coli using Abz-Ala-Arg-Val-Nle-Tyr(NO2)-Glu-Ala-Nle-NH2 as substrate by FRET assay.
Sequence of Protease (Q9YQ12 whole entry): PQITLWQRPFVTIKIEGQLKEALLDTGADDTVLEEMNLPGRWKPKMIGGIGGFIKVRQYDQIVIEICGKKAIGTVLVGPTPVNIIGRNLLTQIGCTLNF

Take `CCC(=O)O[C@H]1CC[C@]2(C)[C@H]3CC=C4[C@@H]5CC(C)(C)CC[C@]5(C(=O)O)CC[C@@]4(C)[C@]3(C)CC[C@H]2C1(C)C`: the Activity in [1] came out at 1.3%; in test [3], 2%; in [4], 16.5%; in test [5] it was 47%; in [6], 44.3%; in test [8], 60.8%. The Activity was 24.3% in test [9], 27.4% in test [10], 74.4% in test [11] and 37.2% in test [12]. Further, the IC50 in [2] was 161 µM. Besides, the outcome in test [7] was Active.

For `CC(=O)O[C@H]1CC[C@]2(C)[C@H]3CC=C4[C@@H]5CC(C)(C)CC[C@]5(C(=O)O)CC[C@@]4(C)[C@]3(C)CC[C@H]2C1(C)C` [ACETYL OLEANOLIC ACID], the concentration for half-maximal inhibition (IC50) in [13] amounted to 3.4 µM; in [2], 64.7 µM. Besides, the Activity is given as 5.8% in [1]; 5.7% in test [3]; 33.4% in [4]; 14.4% in test [5]; 14.6% in [6]; 48% in [8]. The Activity in test [9] is 39.5%; in test [10], 40.3%; in [11] it was 54.7%; in test [12], 46.3%. In addition, in test [7], the result was Active.

Take `CC1(C)CC[C@]2(C(=O)OCc3ccccc3)CC[C@]3(C)C(=CC[C@@H]4[C@@]5(C)C[C@@H](OC(=O)CCCC(=O)O)[C@H](O)C(C)(C)[C@@H]5CC[C@]43C)[C@@H]2C1`: the Activity in test [1] is 1.6%; in test [3], 0.9%; in [4], 19.8%; in test [5], 10.6%; in [6], 59.1%; in test [8], 78.9%. Moreover, the Activity in [9] was determined as 73.3%; in [10], 14.6%; in test [11], 25.2%; in test [12], 20.2%. Further, the IC50 in test [2] was found to be 63.2 µM. Besides, in [7], the result was Active.

For `CC1(C)CC[C@]2(C(=O)OCc3ccccc3)CC[C@]3(C)C(=CC[C@@H]4[C@@]5(C)CC[C@H](OC(=O)CCC(=O)O)C(C)(C)[C@@H]5CC[C@]43C)[C@@H]2C1`, the Activity amounted to 11.1% in test [1]; 0.7% in [3]; 17.6% in test [4]; 16.6% in test [5]; 74% in test [6]; 91.6% in test [8]. Moreover, the Activity in test [9] was 16.9%; in test [10], 55.5%; in [11], 72.1%; in test [12], 7.7%. In addition, in test [2], inhibition was half-maximal at 23.2 µM (IC50). The outcome in test [7] was inactive.

Regarding `CC(C)(CC(=O)O)CC(=O)O[C@H]1CC[C@]2(C)[C@H]3CC=C4[C@@H]5CC(C)(C)CC[C@]5(C(=O)OCc5ccccc5)CC[C@@]4(C)[C@]3(C)CC[C@H]2C1(C)C`, the Activity in test [1] is given as 5.3%; in test [3], 6.4%; in test [4], 36.1%; in [5], 44%; in [6] it was 52.8%; in test [8] it was 88.8%. Moreover, the Activity in [9] turned out to be 8.3%; in [10], 42.6%; in test [11] it was 86.5%; in test [12] it was 4.9%. Besides, in test [2], it took 14.2 µM to reach half-maximal inhibition (IC50). The result in test [7] was Active.

Regarding `CC1(C)CC[C@]2(C(=O)OCc3ccccc3)CC[C@]3(C)C(=CC[C@@H]4[C@@]5(C)CC[C@H](OC(=O)c6ccccc6C(=O)O)C(C)(C)[C@@H]5CC[C@]43C)[C@@H]2C1`, the IC50 was found to be 0.4 µM in [13] and 26.8 µM in test [2]. In addition, the Activity stood at 1.5% in test [1]; 1% in test [3]; 28.5% in test [4]; 64.3% in test [5]; 66.9% in test [6]; 95.4% in [8]. For the same compound, the Activity came out at 3.9% in test [9], 30.3% in test [10], 94.6% in [11] and 3.7% in [12]. Besides, the outcome in [7] was inactive.

On to `CC(=O)O[C@@H]1C[C@]2(C)[C@H]3CC=C4[C@@H]5CC(C)(C)CC[C@]5(C(=O)O)CC[C@@]4(C)[C@]3(C)CC[C@H]2C(C)(C)[C@H]1OC(C)=O`, for which the Activity in [1] is 7.1%; in test [3], 1.5%; in test [4], 59.3%; in [5], 8.7%; in test [6] it was 29.6%; in [8], 88.9%. Also, the Activity in test [9] is reported as 31.4%; in test [10], 52.9%; in test [11] it was 61.6%; in [12], 9.7%. Besides, in [2], the IC50 stood at 44.1 µM. Moreover, the result in test [7] was Active.

With `CCCC(=O)O[C@@H]1C[C@]2(C)[C@H]3CC=C4[C@@H]5CC(C)(C)CC[C@]5(C(=O)O)CC[C@@]4(C)[C@]3(C)CC[C@H]2C(C)(C)[C@H]1O`, the Activity in test [1] came out at 1.2%; in test [3], 6.8%; in test [4], 30%; in test [5], 55.6%; in test [6], 53%; in [8] it was 83%. For the same compound, the Activity in test [9] amounted to 21%; in test [10], 22.1%; in test [11] it was 77.7%; in [12] it was 10.2%. The same compound gave an IC50 in [2] of 107 µM. Also, the outcome in test [7] was Active.

Regarding `CC(=O)O[C@@H]1C[C@]2(C)[C@H]3CC=C4[C@@H]5CC(C)(C)CC[C@]5(C(=O)OCc5ccccc5)CC[C@@]4(C)[C@]3(C)CC[C@H]2C(C)(C)[C@H]1O`, the Activity was found to be 1.2% in test [1]; 0.6% in test [3]; 27.1% in [4]; 66% in test [5]; 71.3% in [6]; 98.4% in test [8]. Moreover, the Activity amounted to 12.9% in [9], 20% in test [10], 86% in test [11] and 1.1% in [12]. This compound also gave an IC50 in test [2] of 39.6 µM. Besides, the result in test [7] was Active.

With `CC1(C)CC[C@]2(C(=O)O)CC[C@]3(C)C(=CC[C@@H]4[C@@]5(C)CC[C@H](OC(=O)c6ccccc6)C(C)(C)[C@@H]5CC[C@]43C)[C@@H]2C1`, the Activity in test [1] is on record as 3.8%; in test [3] it was 8.5%; in test [4], 50.5%; in test [5], 14%; in test [6] it was 9.5%; in [8], 60%. In addition, the Activity came out at 44.6% in test [9], 37.6% in [10], 51.6% in [11] and 31.6% in test [12]. Besides, the IC50 in [2] was determined as 162 µM. Moreover, the outcome in test [7] was Active.

Regarding `CC(C)(CC(=O)O)CC(=O)O[C@@H]1C[C@]2(C)[C@H]3CC=C4[C@@H]5CC(C)(C)CC[C@]5(C(=O)OCc5ccccc5)CC[C@@]4(C)[C@]3(C)CC[C@H]2C(C)(C)[C@H]1O`, the Activity turned out to be 1.8% in test [1]; 5.6% in [3]; 65.3% in test [4]; 16.5% in test [5]; 26.9% in test [6]; 92.2% in [8]. For the same compound, the Activity in [9] is recorded as 35.4%; in [10] it was 46.3%; in test [11], 62.8%; in test [12], 2.2%. The compound further came in with an IC50 in [2] of 28.3 µM. In addition, in [7], the result was Active.

The values above are taken from ChEMBL document CHEMBL3124882, “Semi-synthesis of acylated triterpenes from olive-oil industry wastes for the development of anticancer and anti-HIV agents” (Eur J Med Chem, 2014).
